PMC6679720 (Pharmacological research, 2019)
Read-outs that look alike come from different tables or passages of the source.

Key:
Plasma Oxt = assay type: in vivo, mice; settings: for half-life: male, mouse; for time of return of plasma Oxt concentration to baseline / half-life / AUCG / AUCI / Cmax: plasma; for AUCG / AUCI / Cmax: nasal 12 μg, ELISA, mean ± s.e.m.
Method in brief: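 Male Oxt KO and wildtype C57BL/6J mice received Oxt (12 µg total) nasally (2 × 6 μl saline pipetted bilaterally on the rhinarium) or i.p. (0.1 ml saline). Blood was drawn through a jugular catheter every 30 min for 2 h and double-centrifuged (6000 rpm, 15 min, 4°C). Plasma plus an equal volume of 0.1% TFA was extracted on C18 Sep-Pak columns and assayed by Oxt ELISA. Cmax, T1/2, AUCG (pg*30 min/sample) and AUCI were calculated.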

[1] = cited from earlier work
[2] = cited from earlier work; remark: listed apart in the source
[3] = assay type: in vivo, mice; settings: for Cmax in amygdala ECF adjusted for recovery rate: adjusted for recovery rate (4.58%)
Method in brief: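 Male Oxt KO and wildtype C57BL/6J mice, housed singly. The day before, mice were anaesthetised with tribromoethanol and fitted with a jugular catheter and two linear microdialysis probes (18 kDa cut-off) in amygdala and hippocampus. Oxt (12 µg total) was given nasally (2 × 6 μl saline on the rhinarium) or i.p. in 0.1 ml saline. Dialysates were taken every 30 min for 2 h, vacuum-dried without heat, stored at -80°C, and measured unextracted by RIA.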

[4] = wildtype C57BL/6J male mice, N = 8
[5] = mice and rats, nonhuman primates, humans

CC[C@H](C)[C@@H]1NC(=O)[C@H](Cc2ccc(O)cc2)NC(=O)[C@@H](N)CSSC[C@@H](C(=O)N2CCC[C@H]2C(=O)N[C@@H](CC(C)C)C(=O)NCC(N)=O)NC(=O)[C@H](CC(N)=O)NC(=O)[C@H](CCC(N)=O)NC1=O [Oxt, oxytocin]
time of return of plasma Oxt concentration to baseline (Plasma Oxt; Oxt KO mice, intraperitoneal injection): exceeding 120 minutes
time of return of plasma Oxt concentration to baseline (Plasma Oxt; Oxt KO mice, nasal administration): 90 to 120 min
half-life (Plasma Oxt; C57BL/6J (wildtype), inhaled or intranasal, 12 ug): 25.8 ± 6 min
half-life (Plasma Oxt; C57BL/6J, ip, 12 μg): 32 ± 9.1 min
half-life (Plasma Oxt; Oxt KO, ip, 12 μg): 34.5 ± 8.9 min
AUCG (Plasma Oxt; Oxt KO male mice, N = 7): 7920 ± 1280b pg*30 min/sample
AUCI (Plasma Oxt; Oxt KO male mice, N = 7): 6120± 1280 pg*30 min/sample
Cmax (Plasma Oxt; Oxt KO male mice, N = 7): 131 ± 29 pg/sample
AUCG (Plasma Oxt; [4]): 23,600 ± 4880a pg*30 min/sample
AUCI (Plasma Oxt; [4]): 17,300 ± 5260 pg*30 min/sample
Cmax (Plasma Oxt; [4]): 398± 101 pg/sample
time for which Oxt was detected in circulation (Plasma Oxt; nasal, Oxt KO mice, spiking in the first 30 minutes): 90 min
share of the total Oxt that reaches the CNS ([1]; intravenous injection): 2×10^−6
share of the total Oxt that reaches the CNS ([1]; nasal administration): 5×10^−6
persistence of the rise of plasma Oxt after nasal application ([2]; earlier studies): 75 to 90 min
time of peak of plasma Oxt after nasal application ([2]; earlier studies): 15 to 30 min
time of peak of Oxt in circulation after nasal application [2, 5]: 15 to 30 min
time of return of Oxt in circulation to baseline after nasal application [2, 5]: 75 to 90 min
time of rise in CSF Oxt after nasal application ([2]; ref 22, 23, 28): 15 to 30 min
time of rise in CSF Oxt after nasal application ([2]; ref 24): 75 min
time of rise in CSF Oxt after nasal application ([2]; ref 26): 60 min
time of return of Oxt concentration to baseline ([3]; Oxt KO mice, amygdala, intraperitoneal injection): 60 to 90 min
time at which Cmax of Oxt occurred ([3]; after nasal administration, current study, 30-min sampling): 30 to 60 min
Cmax in amygdala ECF adjusted for recovery rate ([3]; intraperitoneal injection, wildtype mice, amygdala): 0.91 ± 0.27 ng/mL
Cmax in amygdala ECF adjusted for recovery rate ([3]; nasal administration, wildtype mice, amygdala): 4.16 ± 1.00 ng/mL
time of peak concentration in brain ECF and plasma ([3]; nasal and intraperitoneal administration, wildtype mice): 30 to 60 min
time for which Oxt remained detectable in amygdala and hippocampus ([3]; nasal, Oxt KO mice): 90 min
